Screens: PubChem BioAssay, several laboratories
Most compounds without a hit are left out; they make up all but 3.7% or so of the library.
Granule exo inh: blocks lytic granule exocytosis | inhibition, % at 10 µM | hit rate 0.66% among 360,000 | AID 651702 | TALL-104 LAMP-1 surface exposure, flow cytometry; cells stimulated with thapsigargin and PMA;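 active means inhibition above about 55%, limit read from the data; inconclusive means no clear call, values can overlap the other calls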
MC4R antagonist: human MC4R antagonism in cAMP assay; P32245; MC4R-expressing cells, MTII-stimulated cAMP, LANCE TR-FRET; inhibition, % at 6.5 µM; hit rate 0.48% among 360,000; AID 540295;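 active means inhibition above its plate's cutoff, the mean of tested wells on that plate plus 3 SD, cut at about 29% in these data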;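 further: 0% = Melanotan II alone and 100% = Melanotan II plus saturating MCL0020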
Target sequence (P32245 whole entry, looked up): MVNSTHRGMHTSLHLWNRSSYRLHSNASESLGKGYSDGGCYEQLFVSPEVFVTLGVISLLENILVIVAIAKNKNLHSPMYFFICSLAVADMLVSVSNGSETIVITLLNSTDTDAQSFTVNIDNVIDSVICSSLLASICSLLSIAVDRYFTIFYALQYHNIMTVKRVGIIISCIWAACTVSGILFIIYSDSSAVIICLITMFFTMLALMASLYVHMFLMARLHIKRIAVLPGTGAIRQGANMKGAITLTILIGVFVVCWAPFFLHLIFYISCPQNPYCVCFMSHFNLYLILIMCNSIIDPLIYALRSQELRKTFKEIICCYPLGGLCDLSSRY
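Test system: U2OS cells stably expressing human melanocortin 4 receptor (MC4R); also added: Melanotan II challenge; compound: 6.5 µM single dose; timing: 30-min compound preincubation, 1-h Melanotan II challenge, 1-h detection, room temperature; signal: Eu-cAMP/anti-cAMP TR-FRET, emission 671 nm; repeats: one well per compound, no replicates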
EBI2 antag: blocks human EBI2 receptor beta-arrestin signaling; P32249; EBI2 beta-arrestin recruitment, luminescence, 7a,25-OHC stimulated; inhibition, % at 5 µM; hit rate 0.81% among 360,000; AID 651636; in the data active means inhibition above about 38%;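 further: enzyme fragment complementation signal reports receptor beta-arrestin coupling in cells; 0% = agonist plus DMSO wells and 100% = wells without agonist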
Target sequence (P32249 whole entry, looked up, the tested form may be a part): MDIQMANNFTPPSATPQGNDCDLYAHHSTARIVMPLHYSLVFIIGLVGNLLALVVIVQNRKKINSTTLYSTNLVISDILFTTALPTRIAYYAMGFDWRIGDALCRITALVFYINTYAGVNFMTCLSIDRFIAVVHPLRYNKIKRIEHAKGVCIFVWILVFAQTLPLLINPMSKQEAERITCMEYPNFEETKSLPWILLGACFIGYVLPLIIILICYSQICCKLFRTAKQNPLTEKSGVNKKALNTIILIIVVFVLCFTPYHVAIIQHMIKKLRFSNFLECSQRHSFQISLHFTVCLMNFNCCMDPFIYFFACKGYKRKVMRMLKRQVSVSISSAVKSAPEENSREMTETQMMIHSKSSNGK
Myeloid diff 2: compounds promoting myeloid differentiation | ER-HoxA9 myeloid progenitors, lysozyme-GFP differentiation, flow cytometry | hit rate 1% among 360,000 | calls only at 10 µM;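 active means normalized GFP-positive differentiation at or above the plate's own cutoff, the solvent-only control mean plus 3 SD; inconclusive means no clear call, values can overlap the other calls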;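 further: cells exposed to compound for four days before flow analysis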
MC4R ag barr: activates human MC4R beta-arrestin recruitment; P32245; U2OS MC4R beta-arrestin complementation, luminescence; percent of melanotan II response, DMSO zero; activation, % at 8.9 µM; hit rate 0.98% among 360,000; AID 540308;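 active means activation above a per-plate cutoff, the mean activation of sample wells on that plate plus 3 SD, cut at about 8% in these data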
Myeloid diff CP1: promotes myeloid progenitor differentiation; calls only; ER-HoxA9 myeloid progenitors, GFP/Mac1 double-positive flow; AID 651706; hit rate 2% among 2,300; shares compounds with Myeloid diff 2;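 active means share of green or green-and-red cells above 9 and 9% in run 1 or 4 and 3% in run 2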
GFP autofluor: counter-screen for myeloid differentiation promoters: compound fluorescence; hit rate 7.4% among 2,300; ER-HoxA9 myeloid progenitors, no estrogen, GFP autofluorescence flow cytometry; vehicle wells 0%, positive control 100%; shares compounds with Myeloid diff 2; AID 651707; fluorescence response, % (no concentration beside the values);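 active means over 5% cells positive for green fluorescent reporter, or over 2% positive for both it and APC stain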;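 further: range taken on the double positive population between DMSO and positive control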
EBI2 antag conf: EBI2 (human) antagonism, single concentration confirmation | shares compounds with EBI2 antag | EBI2 beta-arrestin luminescence, 7a,25-OHC antagonism | hit rate 29% among 2,400 | AID 651997 | inhibition, % at 5 µM;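 active means inhibition of at least 50%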
EBI2 agonist: activates EBI2, counter-screen for EBI2 antagonists | 2,400 tested, under 10 active | AID 652000 | activation, % at 5 µM | EBI2-expressing cells, agonist mode, luminescence, 60 min; 0% vehicle, 100% 7α,25-dihydroxycholesterol control | shares compounds with EBI2 antag;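 active means activation of at least 50%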
bGal cs: inhibits E. coli beta-galactosidase, counter-screen for EBI2 antagonists; shares compounds with EBI2 antag; inhibition, % at 5 µM; purified beta-galactosidase, luminescent Galacton Star, 15 min; hit rate 1% among 2,400; AID 652176;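 active means replicate-average signal at least 3 plate SD below neutral wells, shown as high inhibition, flagging enzyme-inhibiting false positives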;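 further: 0% = DMSO wells with enzyme and 100% = wells lacking enzyme; higher means stronger loss of beta-gal luminescence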
Exocytosis CP01: blocks lytic granule exocytosis; TALL-104 cells, LAMP-1 externalization, flow cytometry; stimulated with PMA plus thapsigargin; AID 651954; shares compounds with Granule exo inh; hit rate 11% among 1,500; inhibition, % at 10 µM; in the data active means inhibition above about 60%;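 further: 0% = stimulated vehicle wells and 100% = unstimulated wells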
The depositor's hits bear a star; i = inactive; ? = inconclusive; · = not tested or not shown; + = active, no number.

SMILES	Granule exo inh	MC4R antagonist	EBI2 antag	Myeloid diff 2	MC4R ag barr	EBI2 antag conf	EBI2 agonist	bGal cs	others
NC(=O)CC[C@H](NC(=O)OCc1ccccc1)C(=O)OCc1ccc(Cl)cc1	0	1	-8	i	-1	·	·	·
Cc1nc(SC(C)C(=O)c2c(N)n(C)c(=O)n(C)c2=O)c2c(C)c(C)sc2n1 (stereo not given)	-1	6	47*	i	-1	51*	-1	7
Clc1cccc(Cl)c1C1Nc2cccc3cccc(c23)N1	85*	18	3	+	0	·	·	·	Myeloid diff CP1=i;GFP autofluor=0;Exocytosis CP01=46
COCCN(C(=O)c1cc(OC)c(OC)c(OC)c1)c1c(N)n(Cc2ccccc2)c(=O)[nH]c1=O	10	2	8	i	-1	·	·	·
COc1ccc(C(=O)/C=C2\C(=O)Nc3ccc(Br)cc32)cc1	82*	-2	78*	?	0	70*	0	-10	Exocytosis CP01=40
CCn1c(C(=O)N2CCCC(C(=O)NCCc3ccc(C)cc3)C2)cc2sccc21 (stereo not given)	0	18	16	i	4	·	·	·	Myeloid diff CP1=i;GFP autofluor=0
N#Cc1cn(CCCOc2ccccc2)c2ccccc12	67*	14	8	i	0	·	·	·	Exocytosis CP01=-3
c1ccc(OCc2nnnn2-c2ccccc2)cc1	3	3	9	i	-3	·	·	·
CCc1ccc(C(C)NC(=O)/C=C/c2ccc(Br)cc2)cc1 (stereo not given)	2	5	61*	i	5	27	0	-14
COc1ccccc1-c1ccc2c(c1)O[C@@H](CN(C)C(=O)Nc1cccc(F)c1)[C@H](C)CN([C@H](C)CO)S2(=O)=O	4	9	44*	i	1	2	2	2	Myeloid diff CP1=i;GFP autofluor=2
COC(=O)c1c(NC(NC(=O)CC(C)C)C(Cl)(Cl)Cl)sc2c1CCC2 (stereo not given)	5	11	64*	i	0	12	0	6
Cc1nc2ccc(S(=O)(=O)NCC(=O)N3CCC(C)CC3)cc2s1	0	2	-3	i	4	·	·	·	Myeloid diff CP1=i;GFP autofluor=0
COc1ccc(OC)c(S(=O)(=O)NC2CCCCNC2=O)c1 (stereo not given)	9	12	-3	i	-1	·	·	·
Cc1ccc(C(=O)NNC(=O)CSc2nnc(-c3ccncc3)n2-c2ccc(C)cc2)cc1	1	13	52*	i	0	11	0	5	Myeloid diff CP1=i;GFP autofluor=0
N#Cc1ccc(-c2ccc(F)cc2)nc1SCC(=O)Nc1sc2c(c1C#N)CCC2	2	7	53*	i	0	33	2	-16	Myeloid diff CP1=i;GFP autofluor=0
c1ccc(-c2csc(-c3ccncc3)n2)cc1	-4	-4	5	i	1	·	·	·
CCN(CC(=O)NCc1ccc(Cl)cc1)C(=O)CSc1ccc(Br)cc1	0	-2	68*	i	-3	35	0	5
COc1cc(C)c(NC(=S)NCCCN2CCOCC2)cc1OC	12	-1	3	i	1	·	·	·
CCN(CC)C(=O)C1=C(C)N(CCCN2CCCC2=O)C(=O)C(CC(=O)NCCCN(C)C)C1 (stereo not given)	0	6	-5	i	2	·	·	·
Cc1cccc(OCCOC(=O)c2c(-c3ccccc3)noc2C)c1	75*	-6	0	+	-1	·	·	·	Myeloid diff CP1=i;GFP autofluor=1;Exocytosis CP01=-9
COc1ccc(NC(=O)C(c2ccccc2F)n2c(=O)c(-c3cc4ccccc4[nH]3)nc3ccccc32)cc1 (stereo not given)	3	·	2	i	·	·	·	·
Cc1ccc(-c2nnc(N(C)C(=O)c3cccnc3)s2)cc1	0	9	16	i	-3	·	·	·	Myeloid diff CP1=i;GFP autofluor=0
COc1ccc(C2N(c3ccc(C)cc3)CCN2c2ccc(C)cc2)cc1O	-3	9	73*	i	0	15	1	4	Myeloid diff CP1=i;GFP autofluor=0
O=C(Nc1ccc2c(c1)OCO2)N1CCN(C/C=C/c2ccccc2)CC1	-6	-7	45*	i	0	25	-1	-8
NC(=O)SCC(=O)Nc1ccc(Cl)c(Cl)c1	3	4	35	i	0	·	·	·
SMILES	Granule exo inh	MC4R antagonist	EBI2 antag	Myeloid diff 2	MC4R ag barr	EBI2 antag conf	EBI2 agonist	bGal cs	others
OC(c1ccccc1)(c1ccccc1)C1CCN(CCCOc2ccc3c(c2)CCCC3)CC1	62*	·	3	+	·	·	·	·	Myeloid diff CP1=i;GFP autofluor=0;Exocytosis CP01=5
O=C(c1cc2c(s1)-c1ccccc1OC2)N1CCN(c2ccccc2)CC1	2	11	60*	i	0	55*	-1	-14
N#C/C(=C\N1CCN(Cc2ccc3c(c2)OCO3)CC1)c1nc2ccccc2s1	0	11	4	i	-1	·	·	·	Myeloid diff CP1=+;GFP autofluor=0
CNC(=S)N1N=C(c2ccc(OC)cc2)CC1c1ccc(N(C)C)cc1 (stereo not given)	1	-3	87*	i	0	81*	2	2
c1ccc(-c2cc3nc(NCC4CC4)nc(NCC4CCCCC4)c3s2)cc1	57*	2	56*	i	2	38	2	5	Exocytosis CP01=32
Cc1cc(C)nc(-n2ncc3c2CC(c2ccccc2)CC3=O)n1 (stereo not given)	0	8	0	i	-2	·	·	·
COc1ccccc1C(=O)N(Cc1ccc(Cl)cc1)C1CCS(=O)(=O)C1 (stereo not given)	-2	7	-1	i	-2	·	·	·
CC(C)Nc1ncnc2c1ncn2[C@H]1CN(Cc2ccc(Cl)cc2)C[C@@H](CO)O1	20	1	74*	i	-1	88*	-2	-20
CCOc1ccccc1N(CC(=O)NC1CCCCC1)S(=O)(=O)c1ccc(C)cc1	93*	13	5	+	1	·	·	·	Myeloid diff CP1=i;GFP autofluor=0;Exocytosis CP01=-12
COC(=O)C1=C(C)NC(C)=C(C(=O)OC)C1C(=O)OCC(=O)NC1CCCCC1C (stereo not given)	-1	6	-3	i	-3	·	·	·
Cc1ccc(CCNC(=O)CCS(=O)(=O)c2cc3c(cc2C)NC(=O)CO3)cc1	-4	7	10	i	-1	·	·	·	Myeloid diff CP1=i;GFP autofluor=0
